In ChEMBL document CHEMBL2086375 (Bioorg Med Chem, 2012):

Tests used:
Liver = assay: Prodrug activation in mouse liver microsomes at 1 uM incubated for 10 mins prior to NADPH addition measured after 30 mins by LC/MS/MS analysis; parameters: species or system Microsome; details: 0.5 h
Method in brief: (§1)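 Liver microsomes were pre-warmed with compound at 37 °C for 10 min, and the reaction was started with NADPH at 1 mM final. A parallel incubation without NADPH served as control. After 30 min at 37 °C, samples were quenched with acetonitrile containing 0.1% formic acid and internal standard, then centrifuged. Supernatant was diluted fivefold and read by LC/MS/MS (SRM, positive ESI). Results are percent of control remaining.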

Liver microsomes [1] = assay: Prodrug activation in human liver microsomes at 1 uM incubated for 10 mins prior to NADPH addition measured after 30 mins by LC/MS/MS analysis; parameters: species or system Microsome; details: 0.5 h; method in brief: as §1
[2] = Prodrug activation in simulated intestinal fluid at 0.01 mg/mL after 60 mins by LC/MS analysis; details: simulated gi fluid, 1 h
Method in brief: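 Compound at 0.01 mg/mL in simulated intestinal fluid, mixed and held at 37 °C for 60 min. Samples were injected consecutively onto a C18 reverse-phase HPLC column for analysis. Results are percent disappearance of prodrug.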

Liver microsomes [3] = assay: Drug metabolism in human liver microsomes assessed as high CYP1A2 activity-mediated N-hydroxyriluzole formation at 1 uM incubated for 10 mins prior to NADPH addition measured after 30 mins by LC/MS/MS analysis; assay type: ADME, Microsome; details: 0.5 h
Liver microsomes [4] = assay: Metabolic stability in human liver microsomes assessed as low CYP1A2 activity-mediated metabolism measured as compound remaining at 1 uM incubated for 10 mins prior to NADPH addition measured after 30 mins by LC/MS/MS analysis relative to control; details: 0.5 h
[5] = Half life in simulated gastric fluid at 1 mg/mL; assay type: physicochemical
[6] = Half life in simulated intestinal fluid at 1 mg/mL; assay type: physicochemical; details: simulated gi fluid
Liver microsomes [7] = assay: Half life in human liver microsomes at 1 uM; assay type: ADME, Microsome
Liver microsomes [8] = assay: Metabolic stability in human liver microsomes assessed as high CYP1A2 activity-mediated metabolism measured as compound remaining at 1 uM incubated for 10 mins prior to NADPH addition measured after 30 mins by LC/MS/MS analysis relative to control; details: 0.5 h
Liver microsomes [9] = assay: Metabolic stability in human liver microsomes assessed as low CYP1A2 activity-mediated metabolism measured as compound remaining at 1 uM after 30 mins by LC/MS/MS analysis relative to control; details: 0.5 h
[10] = Half life in human plasma at 1 uM; assay type: ADME, cell-free
Liver microsomes [11] = details: human, 0.5 h, 1 µM

SMILES | Drug metabolism (Liver) [%] | Drug metabolism (Liver microsomes [1]) [%] | Drug metabolism [2] [%] | further results
N[C@@H](Cc1ccccc1)C(=O)Nc1nc2ccc(OC(F)(F)F)cc2s1 | 2 | 0 | – | –
O=C(CCC(=O)Nc1nc2ccc(OC(F)(F)F)cc2s1)NCc1cccnc1 | 0 | 4 | 10 | –
O=C(Cc1ccccc1[N+](=O)[O-])Nc1nc2ccc(OC(F)(F)F)cc2s1 | 59 | 22 | 0 | –
CN(C)CCOC(=O)Nc1nc2ccc(OC(F)(F)F)cc2s1 | 13 | 10 | 0 | –
O=C(O)CCC(=O)Nc1nc2ccc(OC(F)(F)F)cc2s1 | 70 | 0 | 0 | –
COC(=O)CCC(=O)Nc1nc2ccc(OC(F)(F)F)cc2s1 | 77 | 34 | 0 | –
Nc1nc2ccc(OC(F)(F)F)cc2s1 [RILUZOLE] | – | – | – | Drug metabolism (Liver microsomes [3]): Active
C[C@H](N)C(=O)Nc1nc2ccc(OC(F)(F)F)cc2s1 | 1 | 0 | 50 | –
N[C@H](COCc1ccccc1)C(=O)Nc1nc2ccc(OC(F)(F)F)cc2s1 | 24 | 0 | – | –
NCCCC(=O)Nc1nc2ccc(OC(F)(F)F)cc2s1 | 66 | 19 | 0 | –
CC(C)(C)OC(=O)CCC(=O)Nc1nc2ccc(OC(F)(F)F)cc2s1 | 0 | 21 | 0 | –
CCCCOC(=O)Nc1nc2ccc(OC(F)(F)F)cc2s1 | 53 | 13 | 0 | –
C[C@@H](N)C(=O)Nc1nc2ccc(OC(F)(F)F)cc2s1 | 10 | 4 | 50 | –
O=C(CCC(=O)Nc1nc2ccc(OC(F)(F)F)cc2s1)NCCN1CCOCC1 | – | – | 60 | –
CN(C)CCCOC(=O)Nc1nc2ccc(OC(F)(F)F)cc2s1 | 71 | 0 | 0 | –
COC(=O)Nc1nc2ccc(OC(F)(F)F)cc2s1 | 10 | 0 | 0 | –
N[C@H](Cc1ccccc1)C(=O)Nc1nc2ccc(OC(F)(F)F)cc2s1 | 12 | 18 | 0 | –
NCC1(CC(=O)Nc2nc3ccc(OC(F)(F)F)cc3s2)CCCCC1 | – | – | 50 | –
CCOC(=O)Nc1nc2ccc(OC(F)(F)F)cc2s1 | 8 | 7 | 0 | –
CC(C)[C@H](N)C(=O)Nc1nc2ccc(OC(F)(F)F)cc2s1 | 40 | 6 | 40 | –
N[C@@H](COCc1ccccc1)C(=O)Nc1nc2ccc(OC(F)(F)F)cc2s1 | 0 | 15 | 0 | Stability (Liver microsomes [4]): 78%; half-life at 1 mg/mL [5]: > 1 h; t1/2 [6]: 1.63 h; t1/2 (Liver microsomes [7]): > 1 h; Stability (Liver microsomes [8]): 70%; Stability (Liver microsomes [9]): 76%; half-life at 1 µM [10]: 5 h; Stability (Liver microsomes [11]): 77%
CCCOC(=O)Nc1nc2ccc(OC(F)(F)F)cc2s1 | 15 | 34 | 0 | –
CCC(C)OC(=O)Nc1nc2ccc(OC(F)(F)F)cc2s1 (centres undefined) | 23 | 14 | 0 | –
